Data from ChEMBL document CHEMBL1140132, “Virtual screening, identification, and biochemical characterization of novel inhibitors of the reverse transcriptase of human immunodeficiency virus type-1” (J Med Chem, 2008).
The source made the active and inactive calls. The rule behind the calls is not given here.

Assays:
[1] = Selectivity index, ratio of inhibition of DNA dependent DNA polymerase activity of Escherichia coli DNA polymerase 1 Klenow fragment to inhibition of DNA dependent DNA polymerase activity of HIV1 BH10 recombinant reverse transcriptase p66/p51
How it was run: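 Ratio of residual Klenow fragment DNA-dependent DNA polymerase activity to residual HIV-1 RT activity. Both enzymes were assayed side by side under identical conditions: activated herring sperm DNA at 20 µg/mL, all four dNTPs, 37 °C, 1% DMSO, compound at 50 µg/mL.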

Escherichia coli = test: Inhibition of DNA dependent DNA polymerase activity of Escherichia coli DNA polymerase 1 Klenow fragment assessed as residual enzyme activity at 50 ug/ml relative to control
[2] = test system: Human immunodeficiency virus 1; test: Antiviral activity against HIV1 infected in human 721.221 B lymphocytes assessed as inhibition of pseudovirus infection; conditions: Human immunodeficiency virus 1, 721.221
[3] = test system: Human immunodeficiency virus 2; test: Inhibition of RNA dependent DNA polymerase activity of HIV2 recombinant reverse transcriptase at 140 uM
[4] = Cytotoxicity against human 721.221 cells after 72 hrs by XTT assay; type: cell-based
How it was run: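 721.221 B lymphocytes incubated 72 h at 37 °C with a range of inhibitor concentrations, each concentration in triplicate. Viability read by XTT absorbance at 450 nm, with 620 nm reference. CC50 is the concentration reducing viability by 50% versus the inhibitor-free control.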

[5] = biological target: T1, Human immunodeficiency virus type 1 reverse transcriptase (Human immunodeficiency virus 1, UniProt Q72547); test: Inhibition of RNA dependent DNA polymerase activity of HIV1 BH10 recombinant reverse transcriptase p66/p51 assessed as residual enzyme activity at 616 nM using dTTP substrate by steady state kinetic assay
[6] = biological target: T1, Human immunodeficiency virus type 1 reverse transcriptase; test: Inhibition of DNA dependent DNA polymerase activity of HIV1 BH10 recombinant reverse transcriptase p66/p51 assessed as residual enzyme activity
How it was run: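 Recombinant RT DNA-dependent DNA polymerase assay at 37 °C in 1% DMSO, with the inhibitor premixed into buffer before RT was added. Template was activated herring sperm DNA, 20 µg/mL final, with all four dNTPs. Compound present at 50 µg/mL final.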

[7] = biological target: Human immunodeficiency virus type 1 reverse transcriptase (Human immunodeficiency virus 1) (UniProt Q72547); test: Inhibition of RNA dependent DNA polymerase activity of HIV1 BH10 recombinant reverse transcriptase p66/p51 assessed as residual enzyme activity at 616 nM using variable enzyme levels by steady state kinetic assay relative to control
[8] = test system: Human immunodeficiency virus type 1 reverse transcriptase (Human immunodeficiency virus 1), Q72547 [L100I,K103N]; test: Inhibition of DNA dependent DNA polymerase activity of HIV1 reverse transcriptase L100I/K103N mutant expressed in Escherichia coli DH5alpha
How it was run: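 DDDP assay on activated herring sperm DNA (20 µg/mL final) with all four dNTPs, at 37 °C with 1% DMSO. Inhibitor in DMSO is premixed into the buffer before RT is added. Read-out is dNTP incorporation. Dose-response is fitted to a four-parameter logistic for IC50. Values are means of three independent experiments.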

[9] = biological target: T1, Human immunodeficiency virus type 1 reverse transcriptase; test: Inhibition of RNA dependent DNA polymerase activity of HIV1 BH10 recombinant reverse transcriptase p66/p51 assessed as residual enzyme activity at 616 nM using rA.dT substrate by steady state kinetic assay
[10] = biological target: Human immunodeficiency virus type 1 reverse transcriptase (Human immunodeficiency virus 1) (UniProt Q72547); test: Inhibition of HIV1 BH10 recombinant reverse transcriptase p66/p51 RNase H activity assessed as residual enzyme activity
How it was run: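 FRET RNase H assay: RT at 6 nM with 1 mM DTT, incubated with a fluorescein-RNA/DNA-dabcyl hybrid substrate ± inhibitor for 30 min at 37 °C. Hydrolysis is read as emitted fluorescence, in triplicate. Residual activity is relative to the inhibitor-free control.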

[11] = biological target: Human immunodeficiency virus type 1 reverse transcriptase (Human immunodeficiency virus 1, UniProt Q72547, Y181C); test: Inhibition of RNA dependent DNA polymerase activity of HIV1 reverse transcriptase Y181C mutant expressed in Escherichia coli BL21
[12] = biological target: T1, Human immunodeficiency virus type 1 reverse transcriptase; test: Inhibition of RNA dependent DNA polymerase activity of HIV1 BH10 recombinant reverse transcriptase p66/p51 assessed as residual enzyme activity
How it was run: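 Recombinant RT RNA-dependent DNA polymerase activity measured as [3H]dTTP incorporation into poly(rA)n·oligo(dT)12-18 at 37 °C in 1% DMSO. Inhibitor was mixed into buffer before RT was added. Compound present at 50 µg/mL final.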

[13] = Selectivity index, ratio of CC50 for human 721.221 cells to IC50 for HIV1 pseudovirus infection; type: functional
How it was run: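 CC50 in 721.221 cells from a 72 h XTT viability assay, divided by IC50 against infection by VSV-G-pseudotyped HIV-1 GFP reporter virus. For the infection assay, cells were infected with 5.6 µg/mL Polybrene and 1% DMSO in RPMI, then fixed at 48–72 h and analysed by flow cytometry. IC50 came from a four-parameter logistic fit.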

[14] = test system: Human immunodeficiency virus 1; test: Antiviral activity against HIV1 infected in human CEM cells; type: functional, organism-based; conditions: Human immunodeficiency virus 1, CCRF-CEM
[15] = test system: Human immunodeficiency virus 1; test: Antiviral activity against HIV1 infected in human 293T cells assessed as inhibition of pseudovirus infection; type: functional, organism-based; conditions: Human immunodeficiency virus 1, HEK-293T
[16] = test system: Human immunodeficiency virus 1; test: Antiviral activity against HIV1 infected in human 293T cells; type: functional, organism-based; conditions: Human immunodeficiency virus 1, HEK-293T
[17] = test system: Human immunodeficiency virus 2; test: Inhibition of DNA dependent DNA polymerase activity of HIV2 recombinant reverse transcriptase at 140 uM
[18] = test system: Human immunodeficiency virus 1; test: Antiviral activity against HIV1 infected in 8186 T cells; type: functional, organism-based; conditions: Human immunodeficiency virus 1, T-cell

SMILES	Ratio [1]	Activity (Escherichia coli)	IC50 [2]	also measured
CCCOCCCNC(=S)Nc1cc(Cl)ccc1OC	3.2	50.8%	0.32 µM	
CCCOCCCNC(=S)Nc1cccc(OC)c1	3.2	98.7%		
S=C(NCc1ccco1)Nc1ccc(Cl)cc1			> 20 µM	
COc1ccc(CCn2cc(NC(=O)CCc3ccoc3)cn2)cc1OC			> 20 µM	
CC(C)(C)CNC(=O)Nc1cc(C(F)(F)F)cc(C(F)(F)F)c1			> 20 µM	
CCCOCCCNC(=S)Nc1ccccc1OCC	5.4	87.1%	0.43 µM	
CCCOCCCNC(=S)Nc1cc(OC)ccc1OC			3 µM	
CCCOCCCNC(=S)Nc1cc(OC)c(Cl)cc1OC	7.4	62.2%	0.17 µM	inhibition [3]: 50%; CC50 at 72 h [4]: 58 µM; Ki [5]: 1.1 µM; IC50 [6]: 0.94 µM; Activity [7]: 59%; Activity [8]: Active; Ki [9]: 1.8 µM; Activity [10]: inactive; IC50 [11]: 70 µM; IC50 [12]: 0.51 µM; Ratio CC50/IC50 [13]: 345
CCCOCCCNC(=S)Nc1cc(C)c(C)cc1C	2.9	64.4%		
CCCOCCCNC(=S)Nc1ccc(Br)c(C)c1	0.6	14.4%		
S=C(NCc1ccco1)N1CCO[C@H](COc2cncc(Cl)c2)C1			> 20 µM	
CCCOCCCNC(=S)Nc1cc(C)ccc1Cl	4.4	76.5%	0.67 µM	
COc1ccccc1NC(=S)NCc1ccco1			> 20 µM	
CCCOCCCNC(=S)Nc1cccc(C#N)c1	1.1	75.2%		
S=C(NCc1ccco1)NC1CCCCC1			> 20 µM	
CCCOCCCNC(=S)Nc1ccc(Cl)c(C(F)(F)F)c1	0.5	2.2%		
CCCOCCCNC(=S)Nc1ccc(Br)cc1	1.7	48.4%		
CCCOCCCNC(=S)Nc1ccc(F)cc1Br	1.2	47.6%		
C=CCOc1nc(OCC=C)nc(OC[C@@H]2CN(C(=S)NCc3ccco3)CCO2)n1			> 20 µM	
O=S(=O)(Nc1n[nH]cc1Br)c1cccc2nsnc12			0.37 µM	inhibition [3]: 50%; IC50 [6]: 3.3 µM; Activity [8]: Active; Activity [10]: inactive; IC50 [11]: 20 µM; IC50 [12]: 2.8 µM; Ratio CC50/IC50 [13]: >446
CCCOCCCNC(=S)Nc1cc(C)ccc1OC	4.3	71.7%	0.89 µM	

SMILES	Ratio [1]	Activity (Escherichia coli)	IC50 [2]	also measured
Cc1ccc(NC(=S)N2CCc3c([nH]c4ccccc34)C2)c(Cl)c1			> 20 µM	
CCCOCCCNC(=S)Nc1cc(F)ccc1F	0.6	47.5%		
CCCCc1ccc(NC(=S)NCCCOCCC)c(C)c1	0.2	4.5%		
CCCCc1ccc(NC(=S)NCCCOCCC)cc1	2.4	74.2%		
CCCOCCCNC(=S)Nc1ccc(Br)c(Cl)c1	0.2	1%		
CCCOCCCNC(=S)Nc1cccc(Cl)c1C	0.4	10.8%		
CCOC(=O)CCN(Cc1ccco1)C(=S)Nc1cccc(OC)c1			> 20 µM	
COc1cccc(CCNC(=S)Nc2ccc(Br)c(C)c2)c1OC			7.7 µM	
Cc1ccc(CCN2C(=O)CS[C@@H]2c2ccc(C)o2)cc1			> 20 µM	
CCCOCCCNC(=S)Nc1ccc(N(C)C)cc1	0.2	11.1%		
Cc1ccnc2c1NC(=O)c1cccnc1N2C1CC1 [NEVIRAPINE]		47.5%		IC50 [14]: 0.024 µM; IC50 [15]: 0.014 µM; IC50 [16]: 0.05 µM; Activity [17]: inactive; Activity [8]: Active; Activity [10]: inactive; IC50 [18]: 0.04 µM
CCCOCCCNC(=S)Nc1ccc(C(=O)OC)cc1	0.2	2.6%		
CCCOCCCNC(=S)Nc1ccc(Cl)cc1C		47.5%	2.6 µM	
C[C@H](NC(=S)Nc1ccc(Cl)cc1)c1ccccc1			4 µM	
CCOC(=O)CCCNC(=S)Nc1ccc(Cl)c(C(F)(F)F)c1			1.6 µM	
CCCOCCCNC(=S)Nc1ccc(Cl)cc1Cl	0.2	13.2%		
CCCOCCCNC(=S)Nc1cccc(C(=O)OCC)c1	1.2	56.6%		
CCCOCCCNC(=S)Nc1ccccc1Cl	1.2	59.3%		
CCCOCCCNC(=S)Nc1ccc(C(C)(C)C)cc1	0.4	13.8%		
Cc1cc(NC(=S)NCCC2=CCCCC2)ccc1Br			0.23 µM	
